# Measured values as given in ChEMBL document CHEMBL4477212 (J Med Chem, 2016).
# Experiments:
# CEM-SS [1] = assay: Cytotoxicity against human CEM-SS cells assessed as cell viability at 10 uM after 6 days by MTS assay; format: cell-based; details: 144 h
# Procedure, shortened: (§1)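 Single-concentration screen (10 μM) in CEM-SS cells infected with pre-titered HIV-1 IIIB, sized so virus control wells lose 70–95% viability. Incubation was 6 days and read-out was by MTS. Percent CPE reduction was calculated against virus control wells (cells plus virus). Percent viability was calculated against cell-only control wells. Plates included compound toxicity and colorimetric controls, and AZT as positive control.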
# [2] = biological target: Human immunodeficiency virus type 1 integrase (Human immunodeficiency virus 1, UniProt Q7ZJM1); assay: Inhibition of HIV1 recombinant integrase expressed in Escherichia coli using [32P]-labeled oligonucleotide as substrate after 60 mins by strand transfer activity assay
# Chain of Human immunodeficiency virus type 1 integrase (Q7ZJM1 whole entry): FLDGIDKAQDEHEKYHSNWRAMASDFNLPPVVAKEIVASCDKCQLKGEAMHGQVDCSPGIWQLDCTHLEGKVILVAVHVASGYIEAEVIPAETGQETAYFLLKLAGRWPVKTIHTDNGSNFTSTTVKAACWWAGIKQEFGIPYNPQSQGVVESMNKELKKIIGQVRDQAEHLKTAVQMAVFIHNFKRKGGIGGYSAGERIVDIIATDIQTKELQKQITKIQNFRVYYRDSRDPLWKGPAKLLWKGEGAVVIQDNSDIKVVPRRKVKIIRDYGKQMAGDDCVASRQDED
# [3] = system: Human immunodeficiency virus 1; assay: Antiviral activity against HIV1 3B infected in human CEM-SS cells assessed as reduction of virus-induced cytopathic effect at 10 uM after 6 days by MTS assay; format: functional; design: scale not given: the % may be the effect or the level left; procedure, shortened: as §1
# [4] = Half life of the compound in DPBS; format: physicochemical
# [5] = biological target: Human immunodeficiency virus type 1 reverse transcriptase (Human immunodeficiency virus 1, UniProt Q72547); assay: Inhibition of RNase H activity of full length HIV1 reverse transcriptase using RNA-DNA duplex HTS-1 substrate
# [6] = Plasma protein binding in mouse; format: ADME, cell-free
# [7] = Aqueous solubility of the compound in DPBS; format: physicochemical; details: buffer
# [8] = Therapeutic index, ratio of CC50 for human CEM-SS cells to EC50 for HIV1 3B infected in human CEM-SS cells; format: toxicity, cell-based; details: read-out: Ratio CC50/EC50
# [9] = Half life in mouse plasma; format: ADME, cell-free
# [10] = system: Human immunodeficiency virus 1; assay: Antiviral activity against HIV1 3B infected in human CEM-SS cells assessed as reduction of virus-induced cytopathic effect after 6 days by MTS assay; format: functional, organism-based; details: Human immunodeficiency virus 1, 3B, 144 h
# [11] = Intrinsic clearance in human liver microsomes assessed as glucuronidation during phase 2 measured per mg of protein
# [12] = Intrinsic clearance in mouse liver microsomes assessed as glucuronidation during phase 2 measured per mg of protein; format: ADME, Microsome
# [13] = Intrinsic clearance in human liver microsomes during phase 1 measured per mg of protein; format: ADME, Microsome
# [14] = Half life in human plasma; format: ADME, cell-free
# [15] = Plasma protein binding in human; format: ADME, cell-free
# CEM-SS [16] = assay: Cytotoxicity against human CEM-SS cells assessed as cell death after 6 days by MTS assay; format: cell-based; details: 144 h
# Procedure, shortened: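 Dose-response format in CEM-SS cells exposed to compound alone (toxicity control wells) alongside the HIV-1 IIIB cytoprotection plates. Incubation was 6 days and viability was measured by MTS. CC50 is the concentration giving 50% cell death, determined from the dose-response data.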
# [17] = system: Human immunodeficiency virus 1; assay: Antiviral activity against HIV1 infected in human P4R5 cells assessed as reduction of virus replication preincubated with cells for 24 hrs followed by viral infection for 48 hrs by 4-methylumbelliferylgalactoside-based MAGI assay; format: functional, organism-based
SMILES,Activity (CEM-SS [1]),IC50 [2],Activity [3],other results
O=C(NCc1ccccc1)c1c(Nc2ccccc2)[nH]c(=O)n(O)c1=O,21%,> 100000 nM,0%,–
O=C(NCc1ccccc1)c1c(Nc2ccc(-c3ccccc3)cc2)[nH]c(=O)n(O)c1=O,13%,> 100000 nM,0%,–
CCNc1[nH]c(=O)n(O)c(=O)c1C(=O)NCCc1ccccc1,87%,100 nM,99%,–
CCCNc1[nH]c(=O)n(O)c(=O)c1C(=O)NCc1cccc(Cl)c1F,48%,58 nM,33%,–
Nc1[nH]c(=O)n(O)c(=O)c1C(=O)NCc1ccccc1,100%,900 nM,99%,–
CCNc1[nH]c(=O)n(O)c(=O)c1C(N)=O,–,> 100000 nM,–,–
CCNc1[nH]c(=O)n(O)c(=O)c1C(=O)NCCCl,100%,> 100000 nM,5.1%,–
CCNc1[nH]c(=O)n(O)c(=O)c1C(=O)NCc1cc(F)cc(F)c1,100%,230 nM,100%,–
CNc1[nH]c(=O)n(O)c(=O)c1C(=O)NCc1cccc(F)c1,95%,250 nM,100%,–
CNc1[nH]c(=O)n(O)c(=O)c1C(=O)NCc1ccccc1,98%,80 nM,100%,half-life [4]: > 24 h; IC50 [5]: 61 nM; PPB [6]: 70.9%; solubility [7]: 138 µM; selectivity ratio [8]: 70; t1/2 [9]: > 24 h; EC50 [10]: 830 nM; CLH [11]: 51 µL/min; CLH [12]: 500 µL/min/mg; CLH [13]: 0.8 µL/min/mg; t1/2 [14]: > 24 h; PPB [15]: 99.2%; CC50 (CEM-SS [16]): 58000 nM; EC50 [17]: 3700 nM
CNc1[nH]c(=O)n(O)c(=O)c1C(=O)NCc1cccc(Cl)c1F,100%,110 nM,100%,–
CCNc1[nH]c(=O)n(O)c(=O)c1C(=O)NCc1ccc(C)c(F)c1,100%,51 nM,100%,half-life [4]: > 24 h; IC50 [5]: 20 nM; PPB [6]: 95.9%; solubility [7]: 81 µM; selectivity ratio [8]: 130; t1/2 [9]: > 24 h; EC50 [10]: 150 nM; CLH [11]: 357 µL/min; CLH [12]: 1342 µL/min/mg; CLH [13]: < 0.1 µL/min/mg; t1/2 [14]: > 24 h; PPB [15]: 98.9%; CC50 (CEM-SS [16]): 20000 nM; EC50 [17]: 1300 nM
O=C(NCc1ccc(F)cc1)c1c2n(c(=O)n(O)c1=O)CCCN2,5.5%,430 nM,0%,–
CCNc1[nH]c(=O)n(O)c(=O)c1C(=O)NCc1ccc(F)cc1,99%,49 nM,100%,half-life [4]: > 24 h; IC50 [5]: 11 nM; PPB [6]: 86.5%; solubility [7]: 150 µM; selectivity ratio [8]: 580; t1/2 [9]: > 24 h; EC50 [10]: 33 nM; CLH [12]: 1240 µL/min/mg; CLH [13]: < 0.1 µL/min/mg; t1/2 [14]: > 24 h; PPB [15]: 99.4%; CC50 (CEM-SS [16]): 19000 nM; EC50 [17]: 90 nM
CCNc1[nH]c(=O)n(O)c(=O)c1C(=O)NCc1ccc(F)c(F)c1,100%,77 nM,100%,IC50 [5]: 26 nM; selectivity ratio [8]: 430; EC50 [10]: 49 nM; CC50 (CEM-SS [16]): 21000 nM; EC50 [17]: 300 nM
CC(C)Nc1[nH]c(=O)n(O)c(=O)c1C(=O)NCc1ccccc1,90%,150 nM,98%,–
CNc1[nH]c(=O)n(O)c(=O)c1C(=O)NCc1ccc(F)cc1,89%,110 nM,100%,–
O=C(NCc1ccccc1)c1c(NC2CC2)[nH]c(=O)n(O)c1=O,91%,210 nM,98%,–
CCNc1[nH]c(=O)n(O)c(=O)c1C(=O)NCc1cc(F)ccc1F,87%,68 nM,92%,–
CCNc1[nH]c(=O)n(O)c(=O)c1C(=O)NCc1ccccc1,100%,33 nM,100%,half-life [4]: > 24 h; IC50 [5]: 42 nM; PPB [6]: 83.9%; solubility [7]: 1091 µM; selectivity ratio [8]: 380; t1/2 [9]: > 24 h; EC50 [10]: 61 nM; CLH [11]: 355 µL/min; CLH [12]: 732 µL/min/mg; CLH [13]: < 0.1 µL/min/mg; t1/2 [14]: > 24 h; PPB [15]: 99.1%; CC50 (CEM-SS [16]): 23000 nM; EC50 [17]: 300 nM
CCNc1[nH]c(=O)n(O)c(=O)c1C(=O)NCc1cc(F)ccc1Cl,73%,95 nM,62%,–
CCNc1[nH]c(=O)n(O)c(=O)c1C(=O)NCc1ccc(F)cc1F,92%,48 to 68 nM,100%,IC50 [5]: 10 nM; selectivity ratio [8]: 1500; EC50 [10]: 32 nM; CC50 (CEM-SS [16]): 47000 nM; EC50 [17]: 70 nM
CCNc1[nH]c(=O)n(O)c(=O)c1C(=O)NCc1cccc(F)c1,90%,68 nM,100%,–
CC(C)(C)Nc1[nH]c(=O)n(O)c(=O)c1C(=O)NCc1ccccc1,17%,81 nM,0%,–
CCNc1[nH]c(=O)n(O)c(=O)c1C(=O)Oc1ccccc1,100%,> 100000 nM,50%,–
CCNc1[nH]c(=O)n(O)c(=O)c1C(=O)NCc1ccc(Cl)c(F)c1,100%,120 nM,100%,IC50 [5]: 22 nM; EC50 [10]: 190 nM; CC50 (CEM-SS [16]): 19000 nM; EC50 [17]: 800 nM
CCNc1c(C(=O)NCc2ccc(F)cc2)c(=O)n(O)c(=O)n1C,10%,> 100000 nM,6.5%,–
CCNc1[nH]c(=O)n(O)c(=O)c1C(=O)Nc1ccccc1,27%,35000 nM,11%,–
CCCNc1[nH]c(=O)n(O)c(=O)c1C(=O)NCc1ccccc1,97%,66 nM,100%,–
